Data on 19 compounds can be found in ChEMBL document CHEMBL1165941, “Design and synthesis of 2,4-disubstituted polyhydroquinolines as prospective antihyperglycemic and lipid modulating agents” (Bioorg Med Chem, 2010).

The source made the active and inactive calls. The calls are words filed in the database; no cut-off is given here.

For experiment [1], the target named is T1, Glucose-6-phosphatase catalytic subunit 1 (Homo sapiens) (UniProt P35575).
T1 sequence (whole entry): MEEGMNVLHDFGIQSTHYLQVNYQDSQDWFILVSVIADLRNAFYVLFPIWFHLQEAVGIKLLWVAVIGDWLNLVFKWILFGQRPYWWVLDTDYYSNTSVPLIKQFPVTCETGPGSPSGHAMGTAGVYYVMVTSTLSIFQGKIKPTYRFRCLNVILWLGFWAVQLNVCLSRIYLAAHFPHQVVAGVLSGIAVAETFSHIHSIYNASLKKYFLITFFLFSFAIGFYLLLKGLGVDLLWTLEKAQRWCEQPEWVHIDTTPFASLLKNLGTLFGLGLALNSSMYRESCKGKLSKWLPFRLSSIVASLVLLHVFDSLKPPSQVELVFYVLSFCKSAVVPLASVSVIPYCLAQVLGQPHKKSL
Nature of the experiment: Inhibition of glucose-6-phosphatase assessed as inositol phosphate release at 100 uM after 30 mins. The note with it: in the assay text read “inorganic phosphate” for “inositol phosphate”. In short, it runs like this:
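Glucose-6-phosphatase was assayed in 0.3 M citrate pH 6.0 with 28 mM EDTA, 14 mM NaF, 200 mM glucose-6-phosphate and enzyme protein. After 30 min at 37 °C the reaction was stopped with 10% TCA. Activity was expressed as µmol Pi released per min per mg protein.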

Experiment [2] is described as follows: Inhibition of alpha-glucosidase at 100 uM after 3 mins. In short, it runs like this:
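α-Glucosidase (0.1 mg/mL, purified) was assayed in 67 mM sodium phosphate pH 6.8 with 1.0 mg/mL glutathione. The reaction was started with 3.0 mg/mL pNPG and followed at 405 nm every 30 s for 3 min.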

For experiment [3], the system named is Rattus norvegicus. As to the kind of experiment: Antihyperglycemic activity in Sprague-Dawley albino rat streptozotocin-induced beta-cell damaged diabetic model assessed as decrease of blood glucose level at 100 mg/kg, po administered 30 mins before glucose challenge measured after 5 hrs by glucometer. In kind it is functional. The arrangement: scale not given: the % may be the effect or the level left. The essentials:
(§1)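 Rats were made diabetic with streptozotocin 60 mg/kg ip in 100 mM citrate pH 4.5 after an overnight fast. Animals with glucose 144–270 mg/dl at 48 h were used, 5–6 per group. Compounds were given 100 mg/kg orally in 1.0% gum acacia. Sucrose 2.5 g/kg followed 30 min later. Glucose was read by glucostrips up to 300 min and at 24 h. Non-responders were excluded. Percent activity came from AUC versus control.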

Experiment [4] can be described thus: Inhibition of glycogen phosphorylase assessed as […] phosphate release at 100 uM after 30 mins. In short, it runs like this:
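Glycogen phosphorylase was incubated with glycogen, glucose-1-phosphate, NaF and 5′-AMP for 30 min at 37 °C. The reaction was stopped with 10% TCA and 0.1 M sodium acetate. Samples were held overnight at 4 °C, then released Pi was measured.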

Experiment [5] has as its system Rattus norvegicus. Nature of the experiment: Antihyperglycemic activity in Sprague-Dawley albino rat streptozotocin-induced beta-cell damaged diabetic model assessed as decrease of blood glucose level at 100 mg/kg, po administered 30 mins before glucose challenge measured after 24 hrs by glucometer. In kind it is functional. Set-up: scale not given: the % may be the effect or the level left. In short, it runs like this:
as §1

Experiment [6] has as its system Rattus norvegicus. Nature of the experiment: Antihyperglycemic activity in Charles Foster-Wistar albino rat sucrose loaded model assessed as decrease of blood glucose level at 100 mg/kg, po administered 30 mins before glucose challenge measured up to 120 mins by glucometer. The class given is functional. Set-up: scale not given: the % may be the effect or the level left. The note with it: in the assay text read “Sprague-Dawley” for “Charles Foster-Wistar”. In short, it runs like this: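 Sprague–Dawley male rats with blood glucose 60–80 mg/dl, 5–6 per group, received 100 mg/kg orally as a suspension in 1.0% gum acacia; controls received vehicle. Sucrose 10.0 g/kg was given orally 30 min later. Glucose was read by glucometer at 30, 60, 90 and 120 min. Food was withheld. Percent activity came from AUC versus control.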

The target in experiment [7] is T2, Tyrosine-protein phosphatase non-receptor type 1 (Homo sapiens) (UniProt P18031).
T2 sequence (whole entry): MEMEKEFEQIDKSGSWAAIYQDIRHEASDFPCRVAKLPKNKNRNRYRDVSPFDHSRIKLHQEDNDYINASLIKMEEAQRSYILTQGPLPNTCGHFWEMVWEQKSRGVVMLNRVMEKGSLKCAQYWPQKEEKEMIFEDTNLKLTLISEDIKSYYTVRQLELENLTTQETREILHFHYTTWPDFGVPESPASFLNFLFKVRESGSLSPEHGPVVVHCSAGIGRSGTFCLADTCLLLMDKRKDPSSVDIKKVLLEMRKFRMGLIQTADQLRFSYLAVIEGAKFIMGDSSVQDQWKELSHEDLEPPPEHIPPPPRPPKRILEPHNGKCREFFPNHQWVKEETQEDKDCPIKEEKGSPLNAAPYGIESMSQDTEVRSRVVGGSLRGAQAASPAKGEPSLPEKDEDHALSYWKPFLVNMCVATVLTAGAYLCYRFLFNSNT
As to the kind of experiment: Inhibition of PTP1B assessed as p-nitrophenolate ion production at 100 uM pretreated for 10 mins measured after 30 mins. In short, it runs like this:
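PTP1B was preincubated 10 min with compound, with and without 0.01% Triton X-100. Substrate was 10 mM pNPP in 50 mM HEPES pH 7.0 with 1 mM DTT and 2 mM EDTA. After 30 min at 37 °C the reaction was stopped with 0.1 N NaOH and A410 was read. Product was calculated with ε 1.78×10⁴ M⁻¹cm⁻¹. Sodium orthovanadate served as standard. IC50 came from dose–response curves.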

Experiment [8] concerns the target Dipeptidyl peptidase 4 (Homo sapiens) (UniProt P27487). Nature of the experiment: Inhibition of DPP4 at 100 uM after 15 mins by spectrofluorimeter. In short, it runs like this:
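DPP-IV activity was measured at 37 °C as Gly-Pro-AMC (30 µM) cleavage in Tris–HCl pH 7.4 with test compound. Fluorescence was read at excitation 355 nm and emission 460 nm. The initial rate was taken over the first 15 min.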

Chain of Dipeptidyl peptidase 4 (Homo sapiens) (P27487 whole entry, looked up): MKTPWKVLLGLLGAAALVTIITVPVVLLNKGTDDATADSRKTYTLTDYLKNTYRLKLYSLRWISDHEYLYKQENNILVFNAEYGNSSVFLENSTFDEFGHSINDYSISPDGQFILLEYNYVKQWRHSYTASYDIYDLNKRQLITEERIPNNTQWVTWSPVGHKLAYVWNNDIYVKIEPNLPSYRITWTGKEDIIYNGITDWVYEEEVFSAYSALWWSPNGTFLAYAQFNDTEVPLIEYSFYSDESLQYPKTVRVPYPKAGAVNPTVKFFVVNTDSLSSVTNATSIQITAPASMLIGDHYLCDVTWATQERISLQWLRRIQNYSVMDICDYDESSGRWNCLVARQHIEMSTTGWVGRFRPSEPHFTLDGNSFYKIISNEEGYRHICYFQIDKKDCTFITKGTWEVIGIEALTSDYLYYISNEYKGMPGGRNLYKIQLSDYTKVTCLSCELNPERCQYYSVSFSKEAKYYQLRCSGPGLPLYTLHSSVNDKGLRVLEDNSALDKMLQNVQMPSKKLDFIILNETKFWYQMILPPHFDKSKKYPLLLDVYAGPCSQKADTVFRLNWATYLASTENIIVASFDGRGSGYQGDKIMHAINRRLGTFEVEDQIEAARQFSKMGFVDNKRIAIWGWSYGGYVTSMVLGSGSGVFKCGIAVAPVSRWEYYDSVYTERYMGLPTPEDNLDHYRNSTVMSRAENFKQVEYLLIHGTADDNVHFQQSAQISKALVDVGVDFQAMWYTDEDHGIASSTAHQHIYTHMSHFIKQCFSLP

Usually inhibition stands for the change of the read-out against control, counted positive when it falls. As for `CC1(C)CC(=O)C2=C(C1)NC(C(=O)O)=CC2c1ccc(F)cc1` (stereo not given), the inhibition in experiment [1] is 16.8%; in experiment [2], 1.4%; in experiment [4], 46.6%; in experiment [7] it was 27%. Besides, the Activity was 27.8% in the experiment on Rattus norvegicus [3], 23.6% in the experiment with Rattus norvegicus [5] and 38.7% in the experiment with Rattus norvegicus [6]. In addition, the inhibition result in experiment [8] is “inactive”.
Regarding `COc1ccc(C2=CC(c3ccccc3)C3=C(CC(C)(C)CC3=O)N2)cc1` (stereo not given), the inhibition in experiment [1] was found to be 8.34%; in experiment [2], 22.4%; in experiment [4], 18.4%; in experiment [7], 53.4%. Further, the Activity in the experiment with Rattus norvegicus [3] is 11.9%; with Rattus norvegicus [5], 11.7%; with Rattus norvegicus [6], 17.3%. In addition, the inhibition entry in experiment [8] is “inactive”.
On to `CCOC(=O)C1=CC(c2ccc(Cl)cc2)C2=C(CC(C)(C)CC2=O)N1` (stereo not given), for which the inhibition in experiment [1] was 11.3%; in experiment [4], 56.7%; in experiment [7], 53.8%; in experiment [8], 12.5%. Further, the inhibition result in experiment [2] was “inactive”. Also, the Activity in the experiment with Rattus norvegicus [6] stood at 11.4%.
As to `CCOC(=O)C1(O)CC(c2ccc(OC)cc2)C2=C(CC(C)(C)CC2=O)O1` (stereo not given), the inhibition result in experiment [1], in experiment [2], in experiment [4] and in experiment [8] was “inactive” each time. In addition, the outcome in the experiment with Rattus norvegicus [6] (Sprague-Dawley albino) was inactive. For the same compound, the inhibition in experiment [7] stood at 13.6%.
With `O=C1CCCC2=C1C(c1ccccc1)C=C(c1ccccc1)N2` (stereo not given), the inhibition result in experiment [1], in experiment [2] and in experiment [8] was “inactive” throughout. Moreover, the Activity was found to be 15.1% in the experiment with Rattus norvegicus [3], 13.8% with Rattus norvegicus [5] and 19.7% in the experiment on Rattus norvegicus [6]. Besides, the inhibition in experiment [4] is 21.8%; in experiment [7] it was 51.2%.
With `CCOC(=O)C1=CC(c2ccccc2)C2=C(CC(C)(C)CC2=O)N1` (stereo not given), the inhibition result in experiment [1], in experiment [2] and in experiment [8] was “inactive” each time. Further, the figures for the Activity in the experiment on Rattus norvegicus [3], in the experiment on Rattus norvegicus [5] and in the experiment on Rattus norvegicus [6] were 7.1%, 11.3% and 16.6%, respectively. For the same compound, the inhibition in experiment [4] turned out to be 49.5%; in experiment [7], 43.3%.
`CC1(C)CC(=O)c2c(-c3ccc(Cl)cc3)cc(-c3ccccc3)nc2C1`: the inhibition came out at 11.3% in experiment [1], 13.8% in experiment [4], 18.6% in experiment [7] and 29.4% in experiment [8]. Besides, the inhibition result in experiment [2] is “inactive”. Further, the outcome in the experiment on Rattus norvegicus [6] (Sprague-Dawley albino) was inactive.
In turn, SODIUM ORTHOVANAD returned an inhibition in experiment [8] of 57.8%.
In the case of `CCOC(=O)C1=CC(c2ccc(OC)cc2)C2=C(CC(C)(C)CC2=O)N1` (stereo not given), the inhibition in experiment [1] is 23.8%; in experiment [4], 40.4%; in experiment [7], 66.7%; in experiment [8] it was 16.5%. In addition, in experiment [2], the inhibition result was “inactive”. The Activity with Rattus norvegicus [6] stood at 12.9%.
Take `CCOC(=O)C1(O)CC(c2ccccc2)C2=C(CC(C)(C)CC2=O)O1` (stereo not given): the inhibition entry in experiment [1], in experiment [2], in experiment [4] and in experiment [8] was “inactive” in each case. The result in the experiment with Rattus norvegicus [6] (Sprague-Dawley albino) was inactive. The inhibition in experiment [7] was determined as 21.3%.
Take `COc1ccc(C2C=C(c3ccccc3)NC3=C2C(=O)CCC3)cc1` (stereo not given): the inhibition amounted to 17.3% in experiment [1], 7.3% in experiment [2], 13.8% in experiment [4] and 56.8% in experiment [7]. The values for the Activity with Rattus norvegicus [3], with Rattus norvegicus [5] and in the experiment with Rattus norvegicus [6] were 17.5%, 19.4% and 29.6%, respectively. Moreover, the inhibition entry in experiment [8] was “inactive”.
As for `CC1(C)CC(=O)C2=C(C1)NC(c1ccccc1)=CC2c1c[nH]c2ccccc12` (stereo not given), the inhibition in experiment [1] is 26.7%; in experiment [4], 39.7%; in experiment [7] it was 54.5%. For the same compound, the inhibition result in experiment [2] and in experiment [8] was “inactive” in each case. Also, the Activity in the experiment on Rattus norvegicus [3] is listed as 8.1%; in the experiment on Rattus norvegicus [5], 13.2%; in the experiment with Rattus norvegicus [6], 17.3%.
Take `CCOC(=O)C1(O)CC(c2ccc(Cl)cc2)C2=C(CC(C)(C)CC2=O)O1` (stereo not given): the inhibition result in experiment [1], in experiment [2] and in experiment [8] was “inactive” each time. The inhibition in experiment [4] was 7.6%; in experiment [7] it was 16.5%. For the same compound, in the experiment with Rattus norvegicus [6] (Sprague-Dawley albino), the result was inactive.
Regarding `Cc1ccc(C2=CC(c3ccccc3)C3=C(CCCC3=O)N2)cc1` (stereo not given), the inhibition in experiment [1] is 27.7%; in experiment [2], 8.3%; in experiment [7] it was 33.3%; in experiment [8], 18.8%. Besides, the inhibition entry in experiment [4] was “inactive”. Moreover, the Activity with Rattus norvegicus [6] is listed as 13.4%.
As to `COc1ccc(-c2cc(-c3ccccc3)nc3c2C(=O)CC(C)(C)C3)cc1`, the inhibition result in experiment [1] and in experiment [2] was “inactive” in each case. In addition, the inhibition was 31.1% in experiment [4], 9.1% in experiment [7] and 22% in experiment [8]. In addition, in the experiment with Rattus norvegicus [6] (Sprague-Dawley albino), the result was inactive.
As to `CC1(C)CC(=O)c2c(-c3ccc(F)cc3)cc(-c3ccccc3)nc2C1`, the inhibition is 11.1% in experiment [1], 20.3% in experiment [4], 7.9% in experiment [7] and 13.1% in experiment [8]. For the same compound, the inhibition result in experiment [2] is “inactive”. Besides, the result in the experiment with Rattus norvegicus [6] (Sprague-Dawley albino) was inactive.
As to `CN(C)C(=N)NC(=N)N` [METFORMIN], the Activity with Rattus norvegicus [3] was 18%; in the experiment with Rattus norvegicus [5] it was 20.2%; with Rattus norvegicus [6], 13.5%.
Turning to `CCOC(=O)C1(O)CC(c2ccc(Br)cc2)C2=C(CC(C)(C)CC2=O)O1` (stereo not given), the inhibition result in experiment [1], in experiment [2] and in experiment [8] was “inactive” throughout. The inhibition in experiment [4] was 12.3%; in experiment [7], 4.7%. The result in the experiment with Rattus norvegicus [6] (Sprague-Dawley albino) was inactive.
For the compound `COc1ccc(Cl)cc1C(=O)NCCc1ccc(S(=O)(=O)NC(=O)NC2CCCCC2)cc1` [GLYBURIDE], the figures for the Activity in the experiment with Rattus norvegicus [3], with Rattus norvegicus [5] and in the experiment on Rattus norvegicus [6] were 25.6%, 28.4% and 32.5%, respectively.
